Test results from ChEMBL document CHEMBL1255429, “Efflux pumps are involved in the defense of Gram-negative bacteria against the natural products isobavachalcone and diospyrone” (2010).
Converted amounts (≈) assume the structure as drawn. Residues, ends and D or L forms follow the SMILES beside them. *: point of attachment. βNA = c1ccc2cc(N*)ccc2c1

How the values were obtained:
Type in all cases: functional
Escherichia coli [1] = test: Antimicrobial activity against Escherichia coli ATCC 10536 after 18 hrs by rapid INT colorimetric assay; settings: ATCC 10536, 18 h
Method in brief: (§1)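 Strains precultured overnight on Mueller-Hinton agar. Sample dissolved in DMSO-MHB, twofold serial dilutions in MHB, inoculum 1.5 × 10^6 CFU/ml; final DMSO below 2.5%. Incubated 37°C 18 h, then 0.2 mg/ml INT added, 30 min at 37°C. MIC = lowest concentration preventing yellow-to-pink change (complete growth inhibition). DMSO-only wells as negative control.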

Klebsiella pneumoniae [2] = test: Antimicrobial activity against Klebsiella pneumoniae KP63 after 18 hrs by rapid INT colorimetric assay; settings: KP63, 18 h; method in brief: as §1
Escherichia coli [3] = test: Antimicrobial activity against Escherichia coli AG100 after 18 hrs by rapid INT colorimetric assay; settings: AG100, 18 h
Method in brief: (§2)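 Strains precultured overnight on Mueller-Hinton agar. Samples dissolved in DMSO-MHB, serially diluted twofold in MHB, inoculum 1.5 × 10^6 CFU/ml in MHB added; 37°C, 18 h; final DMSO <2.5%. 0.2 mg/ml INT then added, 30 min at 37°C. MIC = lowest concentration preventing yellow-to-pink reduction, i.e. complete growth inhibition.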

Klebsiella aerogenes [4] = test: Antimicrobial activity against Enterobacter aerogenes EA5 after 18 hrs by rapid INT colorimetric assay; settings: EA5, 18 h; method in brief: as §1
Pseudomonas aeruginosa [5] = test: Antimicrobial activity against Pseudomonas aeruginosa PAO1 after 18 hrs by rapid INT colorimetric assay; settings: PAO1, 18 h; method in brief: as §2
Klebsiella aerogenes [6] = test: Antimicrobial activity against Enterobacter aerogenes EA289 after 18 hrs by rapid INT colorimetric assay; settings: EA289, 18 h; method in brief: as §1
Klebsiella aerogenes [7] = test: Antimicrobial activity against Enterobacter aerogenes EA294 after 18 hrs by rapid INT colorimetric assay; settings: EA294, 18 h; method in brief: as §2
Escherichia coli [8] = test: Antimicrobial activity against Escherichia coli AG100A after 18 hrs by rapid INT colorimetric assay; method in brief: as §2
Enterobacter cloacae [9] = test: Antimicrobial activity against Enterobacter cloacae Ec1194 after 18 hrs by rapid INT colorimetric assay; settings: Ec1194, 18 h; method in brief: as §1
Klebsiella aerogenes [10] = test: Antimicrobial activity against Enterobacter aerogenes EA3 after 18 hrs by rapid INT colorimetric assay; settings: EA3, 18 h; method in brief: as §1
Klebsiella pneumoniae [11] = test: Antimicrobial activity against Klebsiella pneumoniae KP55 after 18 hrs by rapid INT colorimetric assay; settings: KP55, 18 h; method in brief: as §1
Klebsiella aerogenes [12] = test: Antimicrobial activity against Enterobacter aerogenes EA-CM64 after 18 hrs by rapid INT colorimetric assay; settings: EA-CM64, 18 h; method in brief: as §2
Klebsiella aerogenes [13] = test: Antimicrobial activity against Enterobacter aerogenes EA27 after 18 hrs by rapid INT colorimetric assay; settings: EA27, 18 h; method in brief: as §1
Klebsiella aerogenes [14] = test: Antimicrobial activity against Enterobacter aerogenes EA298 after 18 hrs by rapid INT colorimetric assay; settings: EA298, 18 h; method in brief: as §2
Escherichia coli [15] = test: Antimicrobial activity against tetracycline-resistant Escherichia coli AG100A after 18 hrs by rapid INT colorimetric assay; method in brief: as §2
Klebsiella pneumoniae [16] = test: Antimicrobial activity against Klebsiella pneumoniae ATCC 11296 after 18 hrs by rapid INT colorimetric assay; settings: ATCC 11296, 18 h; method in brief: as §2
Klebsiella aerogenes [17] = test: Antimicrobial activity against Enterobacter aerogenes ATCC 13048 after 18 hrs by rapid INT colorimetric assay; settings: ATCC 13048, 18 h; method in brief: as §1
Pseudomonas aeruginosa [18] = test: Antimicrobial activity against Pseudomonas aeruginosa PA124 after 18 hrs by rapid INT colorimetric assay; settings: PA124, 18 h; method in brief: as §2
Enterobacter cloacae [19] = test: Antimicrobial activity against Enterobacter cloacae Ec07769 after 18 hrs by rapid INT colorimetric assay; settings: Ec07769, 18 h; method in brief: as §1
Escherichia coli [20] = test: Antimicrobial activity against Escherichia coli ATCC 8739 after 18 hrs by rapid INT colorimetric assay; settings: ATCC 8739, 18 h; method in brief: as §2
Escherichia coli [21] = test: Antimicrobial activity against tetracycline-resistant Escherichia coli AG102 after 18 hrs by rapid INT colorimetric assay; settings: AG102, 18 h; method in brief: as §2

N=C(N)NCCC[C@H](NC(=O)[C@@H](N)Cc1ccccc1)C(=O)Nc1ccc2ccccc2c1 [PABETAN] (H-Phe-Arg-βNA)
MIC (Escherichia coli [1]): > 256 µg/mL | MIC (Klebsiella pneumoniae [2]): > 256 µg/mL | MIC (Escherichia coli [3]): > 256 µg/mL | MIC (Klebsiella aerogenes [4]): > 256 µg/mL | MIC (Pseudomonas aeruginosa [5]): > 256 µg/mL | MIC (Klebsiella aerogenes [6]): > 256 µg/mL | MIC (Klebsiella aerogenes [7]): > 256 µg/mL | MIC (Escherichia coli [8]): 64 µg/mL (≈ 143 µM) | MIC (Enterobacter cloacae [9]): > 256 µg/mL | MIC (Klebsiella aerogenes [10]): > 256 µg/mL | MIC (Klebsiella pneumoniae [11]): > 256 µg/mL | MIC (Klebsiella aerogenes [12]): > 256 µg/mL | MIC (Klebsiella aerogenes [13]): > 256 µg/mL | MIC (Klebsiella aerogenes [14]): > 256 µg/mL | MIC (Escherichia coli [15]): > 256 µg/mL | MIC (Klebsiella pneumoniae [16]): 256 µg/mL (≈ 573 µM) | MIC (Klebsiella aerogenes [17]): > 256 µg/mL | MIC (Pseudomonas aeruginosa [18]): > 256 µg/mL | MIC (Enterobacter cloacae [19]): > 256 µg/mL | MIC (Escherichia coli [20]): > 256 µg/mL | MIC (Escherichia coli [21]): > 256 µg/mL
